In ChEMBL document CHEMBL1833814 (Bioorg Med Chem Lett, 2011):
≈ marks a conversion by molar mass, not a printed value.

Legend:
Fatty acid synthase [1] = target: Fatty acid synthase (Homo sapiens, UniProt P49327); experiment: Inhibition of human FAS assessed as synthesis of long chain fatty acids from malonyl CoA after 60 mins by fluorescence assay
Summary of the method: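 FAS enzyme prepared from HeLa cells, in enzyme buffer (20 mM K phosphate, 1 mM EDTA, 1 mM DTT, 5% glycerol, pH 7.4). It was preincubated 60 min at 37 °C with compound (0.1% DMSO), 326 µM NADPH and 60 µM acetyl CoA in 100 mM K phosphate, 1 mM EDTA, 1 mM DTT, pH 7.0. The reaction was started with 200 µM malonyl CoA. NADPH consumption was read at 340 nm over 10 min, and the slope (Vmax) was taken.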

Rattus norvegicus [2] = species on record: Rattus norvegicus; experiment: Binding affinity to rat dihydropyridine binding site of calcium channel L-type at 10 uM by radioligand binding assay
Cytochrome P450 1A2 = Cytochrome P450 1A2 (Homo sapiens, UniProt P05177); experiment: Inhibition of human CYP1A2; assay type: ADME
[3] = target: Acetylcholine receptor subunit alpha (Homo sapiens) (UniProt P02708); experiment: Binding affinity to human bungrotoxin binding site of nicotinic acetylcholine receptor alpha1 at 10 uM by radioligand binding assay
[4] = target: Muscarinic acetylcholine receptor M3 (Homo sapiens) (UniProt P20309); experiment: Binding affinity to human muscarinic M3 receptor at 10 uM by radioligand binding assay
[5] = target: D(1A) dopamine receptor (Homo sapiens) (UniProt P21728); experiment: Binding affinity to human dopamine D1 receptor at 10 uM by radioligand binding assay
[6] = Aqueous solubility of compound at pH 7.4; assay type: physicochemical; conditions: buffer
[7] = target: Beta-1 adrenergic receptor (Homo sapiens) (UniProt P08588); experiment: Binding affinity to human beta1 adrenergic receptor at 10 uM by radioligand binding assay
Rattus norvegicus [8] = species on record: Rattus norvegicus; experiment: Binding affinity to rat ATP-sensitive potassium channel at 10 uM by radioligand binding assay
[9] = Plasma protein binding in rat; assay type: ADME, cell-free; conditions: read-out: PPB (converted)
[10] = target: D(2) dopamine receptor (Homo sapiens) (UniProt P14416); experiment: Binding affinity to human dopamine D2short receptor at 10 uM by radioligand binding assay
Sequence of D(2) dopamine receptor (Homo sapiens) (P14416 whole entry): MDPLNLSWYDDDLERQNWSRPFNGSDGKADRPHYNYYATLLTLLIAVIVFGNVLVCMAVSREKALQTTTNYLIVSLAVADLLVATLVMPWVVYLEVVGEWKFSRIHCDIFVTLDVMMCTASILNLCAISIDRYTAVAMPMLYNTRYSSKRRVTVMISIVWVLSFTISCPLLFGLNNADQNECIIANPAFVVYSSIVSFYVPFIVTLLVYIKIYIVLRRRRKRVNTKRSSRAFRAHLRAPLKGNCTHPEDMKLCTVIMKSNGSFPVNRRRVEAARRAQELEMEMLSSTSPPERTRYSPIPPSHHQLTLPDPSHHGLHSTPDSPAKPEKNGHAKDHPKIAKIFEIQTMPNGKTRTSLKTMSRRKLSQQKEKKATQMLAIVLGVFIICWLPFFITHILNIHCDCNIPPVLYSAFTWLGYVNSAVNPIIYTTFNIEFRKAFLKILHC

[11] = target: Beta-2 adrenergic receptor (Homo sapiens) (UniProt P07550); experiment: Binding affinity to human adrenergic beta2 receptor at 10 uM by radioligand binding assay
[12] = target: Pyroglutamylated RF-amide peptide receptor (Homo sapiens) (UniProt Q96P65); experiment: Binding affinity to human GPR103 receptor at 10 uM by radioligand binding assay
[13] = target: Sodium-dependent noradrenaline transporter (Homo sapiens) (UniProt P23975); experiment: Binding affinity to human NET at 10 uM by radioligand binding assay
[14] = AUC (0 to infinity) in Han/Wistar rat at 4 mg/kg, po; assay type: ADME, organism-based; set-up: time infinity, dose 4 mg/kg, route oral; conditions: plasma
Summary of the method: (§1)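 Male Han/Wistar rats were dosed orally. Compound levels were measured in plasma, and in brain and CSF at 2 h.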

[15] = target: Alpha-1A adrenergic receptor (Rattus norvegicus) (UniProt P43140); experiment: Binding affinity to rat adrenergic alpha1A receptor at 10 uM by radioligand binding assay
[16] = target: Glutamate NMDA receptor (Rattus norvegicus) (UniProt P35439+Q00959+Q00960+Q00961+Q62645+Q8VHN2+Q9R1M7); experiment: Binding affinity to rat NMDA receptor at 10 uM by radioligand binding assay; assay type: protein-complex assay
Cytochrome P450 3A4 = Cytochrome P450 3A4 (Homo sapiens, UniProt P08684); experiment: Inhibition of human CYP3A4; assay type: ADME
[17] = Tmax in Han/Wistar rat at 4 mg/kg, po; assay type: ADME, organism-based; set-up: dose 4 mg/kg, route oral; conditions: in vivo; summary of the method: as §1
hERG (KCNH2) = hERG (KCNH2) (Homo sapiens, UniProt Q12809); experiment: Binding affinity to human ERG at 10 uM by radioligand binding assay
Liver microsomes [18] = experiment: Metabolic stability in human liver microsomes; assay type: ADME, Microsome
Cytochrome P450 2D6 = Cytochrome P450 2D6 (Homo sapiens, UniProt P10635); experiment: Inhibition of human CYP2D6; assay type: ADME
Rattus norvegicus [19] = species on record: Rattus norvegicus; experiment: Binding affinity to rat sodium channel site 2 at 10 uM by radioligand binding assay
[20] = Volume of distribution at steady state in iv dosed Han/Wistar rat; assay type: ADME, organism-based; conditions: in vivo, read-out: Vdss
Summary of the method: (§2)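 Male Han/Wistar rats were dosed intravenously.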

U937 (Homo sapiens) = experiment: Cytotoxicity against human U937 cells up to 30 uM by LDH release assay
[21] = target: Muscarinic acetylcholine receptor M2 (Homo sapiens) (UniProt P08172); experiment: Binding affinity to human muscarinic M2 receptor at 10 uM by radioligand binding assay
Sequence of Muscarinic acetylcholine receptor M2 (Homo sapiens) (P08172 whole entry): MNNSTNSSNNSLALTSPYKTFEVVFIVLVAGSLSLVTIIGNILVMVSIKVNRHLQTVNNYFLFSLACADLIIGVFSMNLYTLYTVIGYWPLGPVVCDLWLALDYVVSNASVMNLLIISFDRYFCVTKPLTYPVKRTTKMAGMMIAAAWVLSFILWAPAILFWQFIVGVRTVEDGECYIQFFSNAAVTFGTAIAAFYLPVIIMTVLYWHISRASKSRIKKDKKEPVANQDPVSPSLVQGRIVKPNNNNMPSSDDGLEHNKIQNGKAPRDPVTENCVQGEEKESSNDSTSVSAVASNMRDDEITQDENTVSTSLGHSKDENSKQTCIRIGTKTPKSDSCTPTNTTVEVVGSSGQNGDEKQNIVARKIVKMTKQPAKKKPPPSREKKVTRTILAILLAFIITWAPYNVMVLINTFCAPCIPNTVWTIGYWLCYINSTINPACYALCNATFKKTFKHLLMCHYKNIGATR

[22] = target: Alpha-1B adrenergic receptor (Rattus norvegicus) (UniProt P15823); experiment: Binding affinity to rat adrenergic Alpha-1B receptor at 10 uM by radioligand binding assay
Sequence of Alpha-1B adrenergic receptor (Rattus norvegicus) (P15823 whole entry): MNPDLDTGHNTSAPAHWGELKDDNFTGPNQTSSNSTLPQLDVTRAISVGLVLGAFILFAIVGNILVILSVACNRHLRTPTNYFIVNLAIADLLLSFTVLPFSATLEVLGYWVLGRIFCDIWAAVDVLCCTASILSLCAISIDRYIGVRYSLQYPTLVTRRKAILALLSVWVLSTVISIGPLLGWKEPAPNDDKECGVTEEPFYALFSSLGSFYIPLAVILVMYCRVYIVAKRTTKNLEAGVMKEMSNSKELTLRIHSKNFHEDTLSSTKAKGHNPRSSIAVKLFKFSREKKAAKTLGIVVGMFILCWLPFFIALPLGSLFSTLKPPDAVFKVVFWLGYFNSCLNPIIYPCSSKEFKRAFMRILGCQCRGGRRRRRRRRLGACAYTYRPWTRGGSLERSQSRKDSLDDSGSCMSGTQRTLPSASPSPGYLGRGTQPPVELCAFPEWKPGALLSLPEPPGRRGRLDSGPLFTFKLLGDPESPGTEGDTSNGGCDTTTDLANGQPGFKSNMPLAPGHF

[23] = Clearance in iv dosed Han/Wistar rat; assay type: ADME, organism-based; conditions: in vivo; summary of the method: as §2
[24] = Drug level in Han/Wistar rat cerebrospinal fluid at 4 mg/kg, po after 2 hrs; assay type: ADME, organism-based; set-up: dose 4 mg/kg, route oral; conditions: read-out: Drug uptake; summary of the method: as §1
[25] = Half life in Han/Wistar rat at 4 mg/kg, po; assay type: ADME, organism-based; set-up: dose 4 mg/kg, route oral; conditions: in vivo; summary of the method: as §1
[26] = target: Mu-type opioid receptor (Homo sapiens) (UniProt P35372); experiment: Binding affinity to human MOP receptor at 10 uM by radioligand binding assay
[27] = target: Adenosine receptor A1 (Homo sapiens) (UniProt P30542); experiment: Binding affinity to human adenosine A1 receptor at 10 uM by radioligand binding assay
Homo sapiens = species on record: Homo sapiens; experiment: Liver blood flow human; assay type: ADME, organism-based
[28] = target: Sigma non-opioid intracellular receptor 1 (Homo sapiens) (UniProt Q99720); experiment: Binding affinity to human sigma 1 receptor at 10 uM by radioligand binding assay
Sequence of Sigma non-opioid intracellular receptor 1 (Homo sapiens) (Q99720 whole entry): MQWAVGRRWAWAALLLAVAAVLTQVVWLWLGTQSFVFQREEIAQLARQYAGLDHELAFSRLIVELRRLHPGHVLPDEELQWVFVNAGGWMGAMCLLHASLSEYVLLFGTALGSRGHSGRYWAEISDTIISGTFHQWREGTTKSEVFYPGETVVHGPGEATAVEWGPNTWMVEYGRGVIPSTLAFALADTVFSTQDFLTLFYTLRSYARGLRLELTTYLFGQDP

[29] = target: Alpha-2A adrenergic receptor (Homo sapiens) (UniProt P08913); experiment: Binding affinity to human adrenergic alpha2A receptor at 10 uM by radioligand binding assay
Rattus norvegicus [30] = species on record: Rattus norvegicus; experiment: Binding affinity to rat GABA-A receptor at 10 uM by radioligand binding assay
[31] = Cmax in Han/Wistar rat at 4 mg/kg, po; assay type: ADME, organism-based; set-up: dose 4 mg/kg, route oral; conditions: in vivo; summary of the method: as §1
[32] = target: Adenosine receptor A2a (Homo sapiens) (UniProt P29274); experiment: Binding affinity to human adenosine A2A receptor at 10 uM by radioligand binding assay
Sequence of Adenosine receptor A2a (Homo sapiens) (P29274 whole entry): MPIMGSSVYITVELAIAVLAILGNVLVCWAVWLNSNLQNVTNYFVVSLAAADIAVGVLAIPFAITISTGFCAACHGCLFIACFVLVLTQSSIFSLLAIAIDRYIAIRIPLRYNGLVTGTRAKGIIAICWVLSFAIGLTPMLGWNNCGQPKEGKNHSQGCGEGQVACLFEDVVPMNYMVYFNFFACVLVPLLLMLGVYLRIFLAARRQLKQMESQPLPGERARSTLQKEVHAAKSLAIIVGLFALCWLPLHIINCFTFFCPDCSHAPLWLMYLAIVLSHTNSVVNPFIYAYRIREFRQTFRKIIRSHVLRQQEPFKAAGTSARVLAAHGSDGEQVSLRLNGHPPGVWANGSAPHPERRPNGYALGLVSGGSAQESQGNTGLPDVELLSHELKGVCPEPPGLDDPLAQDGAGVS

[33] = target: Prostaglandin E2 receptor EP4 subtype (Homo sapiens) (UniProt P35408); experiment: Binding affinity to human EP4 receptor at 10 uM by radioligand binding assay
Cytochrome P450 2C19 = Cytochrome P450 2C19 (Homo sapiens, UniProt P33261); experiment: Inhibition of human CYP2C19; assay type: ADME
Sequence of Cytochrome P450 2C19 (P33261 whole entry): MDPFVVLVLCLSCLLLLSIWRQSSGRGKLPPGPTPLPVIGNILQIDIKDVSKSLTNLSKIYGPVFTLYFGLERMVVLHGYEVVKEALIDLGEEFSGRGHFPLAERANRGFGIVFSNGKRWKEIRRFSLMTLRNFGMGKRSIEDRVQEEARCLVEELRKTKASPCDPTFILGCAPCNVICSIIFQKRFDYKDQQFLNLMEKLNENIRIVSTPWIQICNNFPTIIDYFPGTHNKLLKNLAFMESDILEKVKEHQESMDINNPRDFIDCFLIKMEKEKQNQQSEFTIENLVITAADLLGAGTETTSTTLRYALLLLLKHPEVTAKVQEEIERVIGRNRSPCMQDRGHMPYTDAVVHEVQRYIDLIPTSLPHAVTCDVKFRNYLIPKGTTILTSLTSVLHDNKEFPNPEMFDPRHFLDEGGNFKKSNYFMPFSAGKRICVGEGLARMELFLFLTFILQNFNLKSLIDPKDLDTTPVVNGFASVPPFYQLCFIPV

[34] = Drug level in Han/Wistar rat brain at 4 mg/kg, po after 2 hrs; assay type: ADME, organism-based; set-up: dose 4 mg/kg, route oral; conditions: read-out: Drug uptake; summary of the method: as §1
[35] = Oral bioavailability in Han/Wistar rat at 4 mg/kg; assay type: ADME, organism-based; conditions: in vivo; summary of the method: as §1
Fatty acid synthase [36] = target: Fatty acid synthase (Mus musculus, UniProt P19096); experiment: Inhibition of FAS in mouse N42 cells assessed as [14C]-acetate incorporation after 4 hrs by scintillation counting; assay type: cell-based
Summary of the method: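 Immortalized clonal neuronal mouse hypothalamic N-42 cells were exposed to compound for 60 min at 37 °C, then to 14C-acetate (10^6 dpm) for 4 h at 37 °C. Lipids were extracted with chloroform/methanol and the lower phase was evaporated. Incorporated radioactivity was measured by scintillation counting.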

Mus musculus = species on record: Mus musculus; experiment: Binding affinity to mouse phorbol ester receptor at 10 uM by radioligand binding assay
[37] = Permeability across human Caco2 cells; assay type: ADME, cell-based; conditions: Caco-2, read-out: permeability
Rattus norvegicus [38] = species on record: Rattus norvegicus; experiment: Binding affinity to rat agonist site of GABA-A receptor at 10 uM by radioligand binding assay
Cytochrome P450 2C9 = Cytochrome P450 2C9 (Homo sapiens, UniProt P11712); experiment: Inhibition of human CYP2C9; assay type: ADME
Rattus norvegicus [39] = species on record: Rattus norvegicus; experiment: Binding affinity to rat rolipram binding site at 10 uM by radioligand binding assay
Rattus norvegicus [40] = species on record: Rattus norvegicus; experiment: Binding affinity to rat central imidazoline I2 receptor at 10 uM by radioligand binding assay
Liver microsomes [41] = experiment: Metabolic stability in rat liver microsomes; assay type: ADME, Microsome
Rattus norvegicus [42] = species on record: Rattus norvegicus; experiment: Binding affinity to rat sigma 2 receptor at 10 uM by radioligand binding assay
Rattus norvegicus [43] = species on record: Rattus norvegicus; experiment: Liver blood flow rat; assay type: ADME, organism-based
[44] = target: Histamine H1 receptor (Homo sapiens) (UniProt P35367); experiment: Binding affinity to human histamine H1 receptor at 10 uM by radioligand binding assay

Sequence of Fatty acid synthase (Homo sapiens, UniProt P49327) (P49327 whole entry): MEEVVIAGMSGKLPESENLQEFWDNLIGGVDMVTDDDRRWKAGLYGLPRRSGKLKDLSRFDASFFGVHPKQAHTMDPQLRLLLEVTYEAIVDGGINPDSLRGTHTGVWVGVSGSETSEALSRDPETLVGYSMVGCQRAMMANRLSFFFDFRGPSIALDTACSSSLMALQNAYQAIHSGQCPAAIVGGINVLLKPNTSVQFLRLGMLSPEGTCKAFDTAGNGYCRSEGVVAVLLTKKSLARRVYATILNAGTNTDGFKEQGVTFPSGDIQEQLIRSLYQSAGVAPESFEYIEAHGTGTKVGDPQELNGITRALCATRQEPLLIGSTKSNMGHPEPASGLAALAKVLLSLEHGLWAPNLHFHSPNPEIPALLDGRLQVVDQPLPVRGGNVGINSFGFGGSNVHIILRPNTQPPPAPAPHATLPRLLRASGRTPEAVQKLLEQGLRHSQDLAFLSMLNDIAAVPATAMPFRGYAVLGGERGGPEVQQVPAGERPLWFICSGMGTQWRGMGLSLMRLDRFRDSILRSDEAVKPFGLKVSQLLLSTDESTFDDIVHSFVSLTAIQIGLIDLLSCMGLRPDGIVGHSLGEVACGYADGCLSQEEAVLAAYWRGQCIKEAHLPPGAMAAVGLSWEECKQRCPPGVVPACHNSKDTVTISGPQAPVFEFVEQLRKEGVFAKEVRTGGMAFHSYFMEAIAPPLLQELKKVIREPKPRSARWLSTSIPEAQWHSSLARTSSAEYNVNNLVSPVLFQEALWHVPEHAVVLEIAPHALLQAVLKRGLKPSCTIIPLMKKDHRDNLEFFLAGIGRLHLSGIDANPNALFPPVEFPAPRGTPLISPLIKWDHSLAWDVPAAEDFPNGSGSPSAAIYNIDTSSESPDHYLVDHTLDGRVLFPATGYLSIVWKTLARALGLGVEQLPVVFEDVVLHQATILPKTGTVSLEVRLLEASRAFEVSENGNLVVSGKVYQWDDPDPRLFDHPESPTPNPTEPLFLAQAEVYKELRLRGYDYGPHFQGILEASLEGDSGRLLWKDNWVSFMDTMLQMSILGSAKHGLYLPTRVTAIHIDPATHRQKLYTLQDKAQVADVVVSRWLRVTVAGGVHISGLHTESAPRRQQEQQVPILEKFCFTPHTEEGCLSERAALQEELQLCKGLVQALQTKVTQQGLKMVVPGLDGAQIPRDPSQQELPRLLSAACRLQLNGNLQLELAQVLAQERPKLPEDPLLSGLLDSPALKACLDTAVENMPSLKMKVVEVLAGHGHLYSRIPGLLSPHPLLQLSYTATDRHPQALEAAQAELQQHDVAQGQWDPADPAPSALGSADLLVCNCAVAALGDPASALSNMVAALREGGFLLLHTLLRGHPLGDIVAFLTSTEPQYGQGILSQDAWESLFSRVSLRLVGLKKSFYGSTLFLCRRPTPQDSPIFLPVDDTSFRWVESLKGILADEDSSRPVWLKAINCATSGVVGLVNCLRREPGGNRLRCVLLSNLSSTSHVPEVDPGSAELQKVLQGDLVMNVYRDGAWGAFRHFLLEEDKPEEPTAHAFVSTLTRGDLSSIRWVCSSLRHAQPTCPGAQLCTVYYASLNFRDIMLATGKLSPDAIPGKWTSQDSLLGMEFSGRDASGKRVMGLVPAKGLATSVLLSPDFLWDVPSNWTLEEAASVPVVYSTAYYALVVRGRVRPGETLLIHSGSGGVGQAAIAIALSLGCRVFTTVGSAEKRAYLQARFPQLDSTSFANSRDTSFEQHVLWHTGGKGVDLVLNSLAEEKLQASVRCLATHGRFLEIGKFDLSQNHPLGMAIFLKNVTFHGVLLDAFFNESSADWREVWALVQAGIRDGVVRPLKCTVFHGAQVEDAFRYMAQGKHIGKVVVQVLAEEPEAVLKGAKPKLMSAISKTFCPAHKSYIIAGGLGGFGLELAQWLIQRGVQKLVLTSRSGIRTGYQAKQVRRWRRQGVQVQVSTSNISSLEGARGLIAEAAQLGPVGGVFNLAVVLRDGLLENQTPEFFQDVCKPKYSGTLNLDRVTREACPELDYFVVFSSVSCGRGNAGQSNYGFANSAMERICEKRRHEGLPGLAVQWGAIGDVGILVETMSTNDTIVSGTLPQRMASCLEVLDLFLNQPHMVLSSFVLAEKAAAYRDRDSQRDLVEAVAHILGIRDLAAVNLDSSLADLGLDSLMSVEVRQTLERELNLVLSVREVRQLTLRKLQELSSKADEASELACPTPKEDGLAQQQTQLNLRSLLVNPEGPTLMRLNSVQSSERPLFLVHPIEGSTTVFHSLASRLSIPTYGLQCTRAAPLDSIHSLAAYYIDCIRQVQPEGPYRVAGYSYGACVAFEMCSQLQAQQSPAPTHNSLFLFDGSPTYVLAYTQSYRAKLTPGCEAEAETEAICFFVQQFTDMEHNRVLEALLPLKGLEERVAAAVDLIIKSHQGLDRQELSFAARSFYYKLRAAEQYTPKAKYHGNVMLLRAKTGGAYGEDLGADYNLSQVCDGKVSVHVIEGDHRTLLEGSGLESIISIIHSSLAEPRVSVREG

For `CN(C)CCCCCC(=O)N[C@H]1CC[C@@H](C(=O)N(C)c2ccc(-c3nc4ccccc4[nH]3)cc2)C1`, the IC50 (Fatty acid synthase [1]) was 0.7 µM.
Work on `CCNC(=O)N[C@H]1CC[C@@H](C(=O)N(C)c2ccc(-c3nc4ccccc4n3C)cc2)C1` yielded an IC50 (Fatty acid synthase [1]) of 1.4 µM.
`CN(C)CCCCCC(=O)N[C@H]1CC[C@@H](C(=O)N(C)c2ccc(-c3nc4ccccc4n3C)cc2)C1` showed an IC50 (Fatty acid synthase [1]) of 2.4 µM.
Compound `CC(=O)N[C@H]1CC[C@@H](C(=O)N(C)c2ccc(-c3nc4ccccc4o3)cc2)C1` has an IC50 (Fatty acid synthase [1]) of 0.2 µM.
Compound `CCCC(=O)N[C@H]1CC[C@@H](C(=O)N(C)c2ccc(-c3nc4ccccc4o3)cc2)C1` has an IC50 (Fatty acid synthase [1]) of 0.42 µM.
Compound `CN(C(=O)[C@@H]1CC[C@H](NC(=O)C(F)F)C1)c1ccc(-c2nc3ccccc3o2)cc1` has an IC50 (Fatty acid synthase [1]) of 0.27 µM.
Work on `COCC(=O)N[C@H]1CC[C@@H](C(=O)N(C)c2ccc(-c3nc4ccccc4o3)cc2)C1` yielded an IC50 (Fatty acid synthase [1]) of 0.91 µM.
For `CCNC(=O)N[C@H]1CC[C@@H](C(=O)N(C)c2ccc(-c3nc4ccccc4o3)cc2)C1`, the IC50 (Fatty acid synthase [1]) was 0.53 µM.
Work on `CN(C)C(=O)N[C@H]1CC[C@@H](C(=O)N(C)c2ccc(-c3nc4ccccc4o3)cc2)C1` yielded an IC50 (Fatty acid synthase [1]) of 0.28 µM.
For `CN(C)CCCCCC(=O)N[C@H]1CC[C@@H](C(=O)N(C)c2ccc(-c3nc4ccccc4o3)cc2)C1`, the IC50 (Fatty acid synthase [1]) was 0.58 µM.
`CCC(=O)N[C@H]1CC[C@@H](C(=O)N(C)c2ccc(-c3nc4ccccc4o3)cc2)C1` [BI 99179] gave an IC50 (Fatty acid synthase [1]) of 0.079 µM, an inhibition (Rattus norvegicus [2]) of 7% and an IC50 (Cytochrome P450 1A2) greater than 10 µM. The inhibition [3] was 9%, the inhibition [4] was -6% and the inhibition [5] was 7%. The solubility [6] was 5 µg/mL (≈ 12.8 µM), the inhibition [7] was 4% and the inhibition (Rattus norvegicus [8]) was 12%. The fraction unbound [9] was 0.024, the inhibition [10] was 5% and the inhibition [11] was 0%. The inhibition [12] was -1%, the inhibition [13] was 9% and the AUC(0-inf) [14] was 9.35 µM·h. The inhibition [15] was 17%, the inhibition [16] was -1% and the IC50 (Cytochrome P450 3A4) was greater than 10 µM. For the same compound, the Tmax [17] was 0.5 h, the inhibition at 10 µM (hERG (KCNH2)) was -5% and the Stability (Liver microsomes [18]) was “Stable”. It also gave an IC50 (Cytochrome P450 2D6) greater than 10 µM, an inhibition (Rattus norvegicus [19]) of 1% and a Vd [20] of 1.6 L/kg. For the same compound, the Activity (U937 (Homo sapiens)) was “Non-toxic”, the inhibition [21] was 10% and the inhibition [22] was 4%. It also gave a clearance [23] of 0.492 L/h/kg, a concentration at 2 h [24] of 0.05 µM and a half-life [25] of 3 h. It also gave an inhibition [26] of 0%, an inhibition [27] of -7% and a QH (Homo sapiens) of less than 26%. It also gave an inhibition [28] of -2%, an inhibition [29] of 2% and an inhibition (Rattus norvegicus [30]) of 8%. The Cmax [31] was 2.11 µM, the inhibition [32] was 10% and the inhibition [33] was 9%. For the same compound, the IC50 (Cytochrome P450 2C19) was greater than 10 µM, the concentration at 2 h [34] was 1.3 µM and the bioavailability [35] was 46%. It also gave an IC50 (Fatty acid synthase [36]) of 0.6 µM, an inhibition (Mus musculus) of 6% and a Papp [37] of 940 nm/s. For the same compound, the inhibition (Rattus norvegicus [38]) was 4%, the IC50 (Cytochrome P450 2C9) was greater than 10 µM and the inhibition (Rattus norvegicus [39]) was 17%. For the same compound, the inhibition (Rattus norvegicus [40]) was 19%, the Stability (Liver microsomes [41]) was “Stable” and the inhibition (Rattus norvegicus [42]) was 13%. It also gave a QH (Rattus norvegicus [43]) of less than 27% and an inhibition [44] of 13%.
Work on `CCC(=O)N[C@@H]1CC[C@H](C(=O)N(C)c2ccc(-c3nc4ccccc4o3)cc2)C1` [BI 99990] yielded an IC50 (Fatty acid synthase [1]) greater than 3 µM.
`C/C=C/C/C=C/CCC(=O)[C@H]1O[C@H]1C(N)=O` [CERULENIN] showed an IC50 (Fatty acid synthase [1]) of 5.8 µM.
